The values that follow come from ChEMBL document CHEMBL2062417, “Biotinylated quercetin as an intrinsic photoaffinity proteomics probe for the identification of quercetin target proteins” (Bioorg Med Chem, 2011).

Activity calls are given as the source filed them. The rule behind the calls is not given here.

One assay relates to Jurkat. As to the kind of experiment: Inhibition of heat shock-induced HSP70 expression in human Jurkat cells at 145 uM treated 2 hrs before beat shock challenge measured after 8 hrs by Western blotting. The assay is classed as functional, cell-based. In outline:
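Jurkat cells (low basal HSP70) got 145 μM compound or DMSO vehicle for 2 h, then a 30 min 43 °C heat shock and 8 h recovery at 37 °C. HSP70 and actin were read by Western blot. Controls were unheated cells and heated cells with no additive.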

For assay [1], the target named is Calcium/calmodulin-dependent protein kinase type II subunit beta (Homo sapiens, UniProt Q13554). As to the kind of experiment: Inhibition of CAMK2 using autocamtide-2 as substrate after 30 mins by PKLight assay.
Sequence of Calcium/calmodulin-dependent protein kinase type II subunit beta (Q13554 whole entry): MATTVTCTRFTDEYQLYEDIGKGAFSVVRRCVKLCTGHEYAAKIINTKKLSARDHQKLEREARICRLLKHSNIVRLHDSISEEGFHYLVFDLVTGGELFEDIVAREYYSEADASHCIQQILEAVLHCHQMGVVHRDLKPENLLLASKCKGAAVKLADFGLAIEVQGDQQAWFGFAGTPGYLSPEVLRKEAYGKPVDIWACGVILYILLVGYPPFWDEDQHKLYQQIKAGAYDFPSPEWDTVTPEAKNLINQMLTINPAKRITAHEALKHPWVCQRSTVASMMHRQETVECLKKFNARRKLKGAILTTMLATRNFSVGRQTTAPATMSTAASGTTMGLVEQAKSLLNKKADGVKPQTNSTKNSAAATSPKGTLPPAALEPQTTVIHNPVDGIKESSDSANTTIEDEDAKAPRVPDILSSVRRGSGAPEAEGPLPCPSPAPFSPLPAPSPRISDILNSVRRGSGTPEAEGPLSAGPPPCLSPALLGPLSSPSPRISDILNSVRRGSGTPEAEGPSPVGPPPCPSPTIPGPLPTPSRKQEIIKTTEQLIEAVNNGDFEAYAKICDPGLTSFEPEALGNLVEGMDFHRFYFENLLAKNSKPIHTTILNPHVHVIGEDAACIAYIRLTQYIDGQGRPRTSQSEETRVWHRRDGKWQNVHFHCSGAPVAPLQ

The term IC50 denotes the concentration that gives 50% inhibition. On to `O=c1c(O)c(-c2ccc(O)c(O)c2)oc2cc(O)cc(O)c12` [QUERCETIN], for which, in the assay with Jurkat, the inhibition entry is “Active”. Also, the IC50 in assay [1] stood at 3 µM.
